Paper PMC2213596 (The Journal of Cell Biology, 2008)

Legend:
MEFs [1] = test: short-term killing assay with ABT-737; assay type: cell-based, mouse
Summary of the method: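 Constructs in pMIG (MSCV-IRES-GFP) were packaged in transiently transfected ecotropic Phoenix cells. Filtered supernatants were spin-inoculated onto FDC-P1 cells or SV40 large T-immortalized MEFs. ABT-737 was added immediately after spin inoculation. Viability was the fraction of GFP+ cells excluding 5 μg/ml PI, read by flow cytometry 30 h or at indicated times after transduction. MEF dose-response used stably infected lines given 0–10 μM ABT-737 for 24 h.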

[2] = system: cytochrome c release from MEF mitochondria; test: in vitro cytochrome c release assay; assay type: cell-based, mouse; conditions: 5 μM ABT-737, 30°C, 1 h
primary thymocytes = test: ionomycin-induced killing, cell viability; assay type: cell-based, mouse; conditions: 1 μg/ml ionomycin
Summary of the method: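 Thymocytes came from bim+/+ or bim−/− mice. They were treated with 1 μg/ml ionomycin for 0–24 h. Viability was scored by flow cytometry as propidium iodide-excluding cells. Values are means ± SD of three experiments.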

[3] = system: Mcl-1 in primary thymocytes; test: Mcl-1 levels by Western blotting after ionomycin; assay type: cell-based, mouse; conditions: with 50 μM qVD-OPH
Summary of the method: (§1)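 Cells were cultured with 50 μM qVD-OPH to block caspase cleavage of Mcl-1. For 2, MCF-7 cells were given 1.5 μM thapsigargin for up to 48 h. For 1, primary bim+/+ mouse thymocytes were given 1 μg/ml ionomycin. Cells were lysed in 1% (vol/vol) Triton X-100 buffer. Western blots were probed with rat monoclonal anti-Mcl-1 (19C4-15) and anti-Bim, then reprobed for HSP70 as loading control.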

MCF-7 cells = test: thapsigargin-induced apoptosis, cell viability; assay type: cell-based; conditions: 1.5 μM thapsigargin, 0–48 h
Summary of the method: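 Wild-type MCF-7 cells and a subclone stably expressing Bim shRNA were treated with 1.5 μM thapsigargin for 0–48 h. Survival was measured by flow cytometry as propidium iodide exclusion. Values are means ± SD of three experiments.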

Mcl-1 in MCF-7 cells = test: Mcl-1 levels by Western blotting after thapsigargin; assay type: cell-based; conditions: up to 48 h, with 50 μM qVD-OPH
Summary of the method: as §1

MEFs [4] = test: long-term tolerance assay; assay type: cell-based, mouse; conditions: wild-type MEFs; retroviral expression linked to GFP through IRES; ∼40 d
Summary of the method: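 SV40-immortalized MEF lines stably expressing BH3-only constructs from pMIG (GFP via IRES) were grown without selection. They were harvested every 3 or 4 d over 38 d. At each time point, flow cytometry measured the proportion of GFP+ cells that excluded propidium iodide.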

`CN(C)CC[C@H](CSc1ccccc1)Nc1ccc(S(=O)(=O)NC(=O)c2ccc(N3CCN(Cc4ccccc4-c4ccc(Cl)cc4)CC3)cc2)cc1[N+](=O)[O-]` [ABT-737] was tested, and the “time to maximal cell death” value (MEFs [1]; 1 μM ABT-737, MEFs expressing BimS2A, Noxa or BimSNoxaBH3) was 4 to 6 h, the “killing of MEFs lacking Bim and Bid” value (MEFs [1]; ABT-737 with BimS2A expression) was “able to synergize and kill” and the “killing of bax−/− and bak−/− MEFs” value (MEFs [1]; BimS2A/ABT-737 combination) was “able to kill”. For the same molecule, the “viability of MEFs expressing Mcl-1–selective BH3-only proteins” value (MEFs [1]; MEFs expressing BimS2A, BimSNoxaBH3 or Noxa, 24 h, 0–10 μM ABT-737) was “efficiently kill cells”, the cytochrome c release ([2]; mitochondria from BimS2A-expressing cells) was “significant release” and the cytochrome c release ([2]; mitochondria from BimS4E-expressing cells) was “No cytochrome c release”.

In the case of `C[C@H](CCC(=O)O)C[C@H](C)C[C@H](C)C(=O)/C=C(\O)[C@H](C)C[C@H](C)C/C=C/[C@@H](C)[C@@H](O)[C@@H](C)[C@@H](O)C[C@@H]1CC[C@@](C)([C@H]2CC[C@@](C)([C@@H](C)O)O2)O1` [ionomycin], the “killing of Bim-deficient thymocytes” value (primary thymocytes; 0–24 h) is reported as “attenuates”, the “death of wild-type thymocytes” value (primary thymocytes; 0–24 h, three experiments) is reported as “significant death” and the “Mcl-1 levels after treatment” value [3] is reported as “did not significantly change”.

`CC(C)[C@H](NC(=O)c1ccc2ccccc2n1)C(=O)N[C@@H](CC(=O)O)C(=O)COc1c(F)cccc1F` [qVD-OPH] was tested, and the “effect on killing induced by ionomycin” value (primary thymocytes; 50 μM qVD-OPH, thymocytes) was “significantly reduced the killing”.

`C/C=C(/C)C(=O)O[C@H]1C(C)=C2[C@H]([C@@H]1OC(=O)CCCCCCC)[C@@](C)(OC(C)=O)C[C@H](OC(=O)CCC)[C@@]1(O)[C@H]2OC(=O)[C@@]1(C)O` [thapsigargin] was tested, and the “cell death of MCF-7 cells expressing Bim shRNA” value (MCF-7 cells) was “relatively insensitive”, the “cell death of wild-type MCF-7 cells” value (MCF-7 cells; three experiments) was “Significant cell death” and the “Mcl-1 levels over levels in untreated cells” value (Mcl-1 in MCF-7 cells) was “up to twofold”.

B1: Bad: BH3-only protein targeting Bcl-xL, Bcl-w and Bcl-2, retrovirally expressed (protein, UniProt Q61337 1-204, looked up)
Bcl2-associated agonist of …: MGTPKQPSLAPAHALGLRKSDPGIRSLGSDAGGRRWRPAAQSMFQIPEFEPSEQEDASATDRGLGPSLTEDQPGPYLAPGLLGSNIHQQGRAATNSHHGGAGAMETRSRHSSYPAGTEEDEGMEEELSPFRGRSRSAPPNLWAAQRYGRELRRMSDEFEGSFKGLPRPKSAGTATQMRQSAGWTRIIQSWWDRNLGKGGSTPSQ
In the case of B1, the “viable cells that remained GFP+ve” value (MEFs [4]) is reported as over 80%.

B2: Noxa: BH3-only protein preferentially binding Mcl-1, retrovirally expressed (protein, UniProt Q9JM54 1-103, looked up)
Phorbol-12-myristate-13-acetat …: MPGRKARRNAPVNPTRAELPPEFAAQLRKIGDKVYCTWSAPDITVVLAQMPGKSQKSRMRSPSPTRVPADLKDECAQLRRIGDKVNLRQKLLNLISKLFNLVT
B2 was tested, and the “viable cells that remained GFP+ve” value (MEFs [4]) was “progressive loss”.

B3: BimS2A: full-length BimS containing the L62A/F69A mutations, retrovirally expressed (protein)
chain: MAKQPSDVSSECDREGRQLQPAERPPQLRPGAPTSLQTEPQASMRQAEPADMRPEIWIAQEARRIGDEANAYYARRVFLNNYQAAEDHPRMVILRLLRYIVRLVWRMH
modifications: left off: HA, end not stated, kept
In the case of B3, the “viable cells that remained GFP+ve” value (MEFs [4]) is reported as “progressive loss”.
